Converted amounts (≈) assume the structure as drawn. The source made the active and inactive calls. The calls are words filed in the database; no cut-off is given here.
Experiments:
Assay type in all cases: functional
Pseudomonas aeruginosa [1] = experiment: Antibacterial activity against Pseudomonas aeruginosa PAO1 after 25 serial passages at 0.125 times MIC by microtiter dilution assay
Pseudomonas aeruginosa [2] = experiment: Antibacterial activity against Pseudomonas aeruginosa PAO1 after 18 hrs by microtiter dilution assay; details: PAO1, 18 h
Method in brief: (§1)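 Broth microdilution following CLSI guidelines. An overnight culture was adjusted to 0.5 McFarland in saline, then diluted 1:50 in Mueller-Hinton broth. This inoculum was added in equal volume to 2-fold serial dilutions of agent in MHB and incubated 18 h at 37 °C. MIC was the lowest concentration with no visible growth.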

Pseudomonas aeruginosa [3] = experiment: Antibacterial activity against multidrug/extremely drug-resistant/colistin-resistant Pseudomonas aeruginosa isolate 91433 after 18 hrs by microtiter dilution assay; details: isolate 91433, 18 h; method in brief: as §1
Pseudomonas aeruginosa [4] = experiment: Antibacterial activity against multidrug/extremely drug-resistant/colistin-susceptible Pseudomonas aeruginosa isolate P259-96918 after 18 hrs by microtiter dilution assay; details: isolate P259-96918, 18 h; method in brief: as §1
Pseudomonas aeruginosa [5] = experiment: Antibacterial activity against multidrug/extremely drug-resistant/colistin-susceptible Pseudomonas aeruginosa isolate P262-101856 infected in Galleria mellonella assessed as mortality at 75 mg/kg after 24 hrs relative to control; details: isolate P262-101856, 24 h
Method in brief: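 Galleria mellonella larvae (about 250 mg, used within 7 days; 15 per group) were injected with 10 µL of XDR P. aeruginosa P262 at 1.0×10^3 CFU/mL. At 2 h they received a single 10 µL injection: monotherapy at 75 mg/kg, or combinations at 12.5+12.5 to 75+75 mg/kg. PBS vehicle served as control. Survival was scored over 24 h at 37 °C.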

Pseudomonas aeruginosa [6] = experiment: Antibacterial activity against multidrug/extremely drug-resistant/colistin-susceptible Pseudomonas aeruginosa isolate 101885 after 18 hrs by microtiter dilution assay; details: isolate 101885, 18 h; method in brief: as §1
Klebsiella pneumoniae [7] = experiment: Antibacterial activity against multidrug-resistant Klebsiella pneumoniae 116381 after 18 hrs by microtiter dilution assay; details: Klebsiella pneumoniae, 116381, 18 h; method in brief: as §1
Pseudomonas aeruginosa [8] = experiment: Bactericidal activity against Pseudomonas aeruginosa PAO1 at 0.125 times antibacterial MIC after 6 hrs
Acinetobacter baumannii [9] = experiment: Antibacterial activity against multidrug-resistant Acinetobacter baumannii AB027 after 18 hrs by microtiter dilution assay; details: AB027, 18 h; method in brief: as §1
Pseudomonas aeruginosa [10] = experiment: Antibacterial activity against multidrug/extremely drug-resistant/colistin-susceptible Pseudomonas aeruginosa isolate P262-101856 after 18 hrs by microtiter dilution assay; details: isolate P262-101856, 18 h; method in brief: as §1
Acinetobacter baumannii [11] = experiment: Antibacterial activity against multidrug-resistant Acinetobacter baumannii AB030 after 18 hrs by microtiter dilution assay; details: AB030, 18 h; method in brief: as §1
Pseudomonas aeruginosa [12] = experiment: Antibacterial activity against multidrug/extremely drug-resistant/colistin-susceptible Pseudomonas aeruginosa isolate 100036 after 18 hrs by microtiter dilution assay; details: isolate 100036, 18 h; method in brief: as §1
Acinetobacter baumannii [13] = experiment: Antibacterial activity against multidrug-resistant Acinetobacter baumannii AB031 after 18 hrs by microtiter dilution assay; details: AB031, 18 h; method in brief: as §1
Acinetobacter baumannii [14] = experiment: Antibacterial activity against multidrug-resistant Acinetobacter baumannii 110193 after 18 hrs by microtiter dilution assay; details: Acinetobacter baumannii, 110193, 18 h; method in brief: as §1
Pseudomonas aeruginosa [15] = experiment: Antibacterial activity against multidrug/extremely drug-resistant/colistin-resistant Pseudomonas aeruginosa isolate 101243 after 18 hrs by microtiter dilution assay; details: isolate 101243, 18 h; method in brief: as §1
Pseudomonas aeruginosa [16] = experiment: Bactericidal activity against Pseudomonas aeruginosa PAO1 at 4 times antibacterial MIC after 2 hrs
Method in brief: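 Time-kill with P. aeruginosa PAO1. A 0.5 McFarland suspension was diluted 1:50 in LB broth and exposed to agent in PBS (pH 7.2) at 1/2×, 1×, 2× or 4× MIC at 37 °C for 6 h. Samples at 0, 10, 30, 60, 90, 120, 240 and 360 min were serially diluted in PBS, plated on LB agar, and colonies counted after 20 h at 37 °C.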

Enterobacter cloacae = experiment: Antibacterial activity against multidrug-resistant Enterobacter cloacae 117029 after 18 hrs by microtiter dilution assay; details: Enterobacter cloacae, 117029, 18 h; method in brief: as §1
Pseudomonas aeruginosa [17] = experiment: Antibacterial activity against multidrug/extremely drug-resistant/colistin-susceptible Pseudomonas aeruginosa isolate P264-104354 after 18 hrs by microtiter dilution assay; details: isolate P264-104354, 18 h; method in brief: as §1
Pseudomonas aeruginosa [18] = experiment: Antibacterial activity against gentamicin/tobramycin-resistant Pseudomonas aeruginosa isolate CANWARD-2011 96846 after 18 hrs by microtiter dilution assay; details: isolate CANWARD-2011 96846, 18 h; method in brief: as §1
Klebsiella pneumoniae [19] = experiment: Antibacterial activity against Klebsiella pneumoniae ATCC 13883 after 18 hrs by microtiter dilution assay; details: ATCC 13883, 18 h
Method in brief: (§2)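 Broth microdilution per CLSI. Overnight culture adjusted to 0.5 McFarland in saline, diluted 1:50 in Mueller-Hinton broth, and added to an equal volume of 2-fold serial compound dilutions in MHB. Incubated 18 h at 37 °C. MIC taken as the lowest concentration with no visible growth.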

Escherichia coli [20] = experiment: Antibacterial activity against amikacin-resistant Escherichia coli isolate CAN-ICU 63074 after 18 hrs by microtiter dilution assay; details: isolate CAN-ICU 63074, 18 h; method in brief: as §1
Pseudomonas aeruginosa [21] = experiment: Synergistic antibacterial activity against Pseudomonas aeruginosa PAO1 after 18 hrs in presence of rifampicin by checkerboard assay
Method in brief: (§3)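 Checkerboard in MHB: antibiotic diluted along one axis and adjuvant along the other (10 × 7 matrix). Inoculum was a 1:50 dilution in MHB of a 0.5 McFarland saline suspension; incubated 18 h at 37 °C. Each FIC = concentration in the no-growth well divided by the MIC alone; FIC index = sum of both FICs. ≤0.5 synergy, 0.5–4 no interaction, ≥4 antagonism.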

Pseudomonas aeruginosa [22] = experiment: Antibacterial activity against Pseudomonas aeruginosa ATCC 27853 after 18 hrs by microtiter dilution assay; details: ATCC 27853, 18 h; method in brief: as §2
Enterococcus faecium = experiment: Antibacterial activity against Enterococcus faecium ATCC 27270 after 18 hrs by microtiter dilution assay; details: ATCC 27270, 18 h; method in brief: as §2
Acinetobacter baumannii [23] = experiment: Antibacterial activity against Acinetobacter baumannii isolate CAN-ICU 63169 after 18 hrs by microtiter dilution assay; details: isolate CAN-ICU 63169, 18 h; method in brief: as §2
Streptococcus pneumoniae = experiment: Antibacterial activity against Streptococcus pneumoniae ATCC 49619 after 18 hrs by microtiter dilution assay; details: ATCC 49619, 18 h; method in brief: as §2
[24] = test system: Stenotrophomonas maltophilia; experiment: Antibacterial activity against Stenotrophomonas maltophilia isolate CAN-ICU 62584 after 18 hrs by microtiter dilution assay; details: isolate CAN-ICU 62584, 18 h; method in brief: as §2
[25] = test system: Staphylococcus epidermidis; experiment: Antibacterial activity against methicillin-susceptible Staphylococcus epidermidis isolate CANWARD-2008 81388 after 18 hrs by microtiter dilution assay; details: isolate CANWARD-2008 81388, 18 h; method in brief: as §1
Staphylococcus aureus [26] = experiment: Antibacterial activity against Staphylococcus aureus ATCC 29213 after 18 hrs by microtiter dilution assay; details: ATCC 29213, 18 h; method in brief: as §1
Escherichia coli [27] = experiment: Antibacterial activity against gentamicin/tobramycin/ciprofloxacin-resistant Escherichia coli isolate CANWARD-2011 97615 harboring AAC3-2A after 18 hrs by microtiter dilution assay; details: isolate CANWARD-2011 97615, 18 h; method in brief: as §1
[28] = test system: Staphylococcus epidermidis; experiment: Antibacterial activity against methicillin-resistant Staphylococcus epidermidis isolate CAN-ICU 61589 after 18 hrs by microtiter dilution assay; details: isolate CAN-ICU 61589, 18 h; method in brief: as §1
Pseudomonas aeruginosa [29] = experiment: Antibacterial activity against gentamicin-resistant Pseudomonas aeruginosa isolate CAN-ICU 62308 after 18 hrs by microtiter dilution assay; details: isolate CAN-ICU 62308, 18 h; method in brief: as §1
Staphylococcus aureus [30] = experiment: Antibacterial activity against methicillin resistant Staphylococcus aureus ATCC 33592 after 18 hrs by microtiter dilution assay; details: ATCC 33592, 18 h; method in brief: as §1
Pseudomonas aeruginosa [31] = experiment: Induction of cytoplasmic membrane depolarization in Pseudomonas aeruginosa PAO1 up to 1200 secs by diSC3-5 staining based fluorescence assay
Method in brief: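 Mid-log PAO1 washed in 5 mM HEPES pH 7.4 with 20 mM glucose and resuspended to OD600 0.05. Cells were loaded with 0.2 mM EDTA and 0.4 µM diSC3-5 for 2 h at 37 °C in the dark, then equilibrated with 100 mM KCl for 30 min. Agent was added and fluorescence followed at 622/670 nm; agents tested at 32 µg/mL.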

Escherichia coli [32] = experiment: Antibacterial activity against gentamicin-resistant Escherichia coli isolate CAN-ICU 61714 after 18 hrs by microtiter dilution assay; details: isolate CAN-ICU 61714, 18 h; method in brief: as §1
Pseudomonas aeruginosa [33] = experiment: Synergistic antibacterial activity against Pseudomonas aeruginosa PAO1 after 18 hrs in presence of minocycline by checkerboard assay; method in brief: as §3
Enterococcus faecalis = experiment: Antibacterial activity against Enterococcus faecalis ATCC 29212 after 18 hrs by microtiter dilution assay; details: ATCC 29212, 18 h; method in brief: as §2
Pseudomonas aeruginosa [34] = experiment: Induction of outer membrane permeabilization in Pseudomonas aeruginosa PAO1 at 32 ug/ml after 30 mins by CFDASE staining based fluorescence assay
Method in brief: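 Log-phase PAO1 washed in PBS, brought to OD600 0.5 and loaded with 100 µM CFDASE for 30 min at 37 °C, then washed. Cells were exposed to agent for 30 min at 37 °C and supernatant fluorescence read at 488/520 nm. Untreated cells were subtracted; 1% Triton X-100 served as positive control.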

Escherichia coli [35] = experiment: Antibacterial activity against Escherichia coli ATCC 25922 after 18 hrs by microtiter dilution assay; details: ATCC 25922, 18 h; method in brief: as §1
Pseudomonas aeruginosa [36] = experiment: Disruption of proton motive force in Pseudomonas aeruginosa PAO1 cytoplasmic membrane assessed as repression of bacterial swimming motility after 20 hrs
Method in brief: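 Swim plates of 0.3% agar with tryptone 5 g/L and NaCl 2.5 g/L, agent mixed into the medium and plates dried 2 h. PAO1 at 1.0 McFarland in 0.85% saline was point-inoculated at the center, and plates incubated 20 h at 37 °C before swim diameter was imaged.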

With `CO[C@H]1/C=C/O[C@@]2(C)Oc3c(C)c(O)c4c(O)c(c(/C=N/N5CCN(C)CC5)c(O)c4c3C2=O)NC(=O)/C(C)=C\C=C\[C@H](C)[C@H](O)[C@@H](C)[C@@H](O)[C@@H](C)[C@H](OC(C)=O)[C@@H]1C` [RIFAMPIN] the Activity (Pseudomonas aeruginosa [1]) was “Active”, the MIC (Pseudomonas aeruginosa [2]) was 16 µg/mL (≈ 19.4 µM) and the MIC (Pseudomonas aeruginosa [3]) was 16 µg/mL (≈ 19.4 µM). It also gave an MIC (Pseudomonas aeruginosa [4]) of 16 µg/mL (≈ 19.4 µM), a mortality at 75 mg/kg (Pseudomonas aeruginosa [5]) of 100% and an MIC (Pseudomonas aeruginosa [6]) of 16 µg/mL (≈ 19.4 µM). For the same compound, the MIC (Klebsiella pneumoniae [7]) was 1020 µg/mL (≈ 1240 µM), the Activity (Pseudomonas aeruginosa [8]) was “inactive” and the MIC (Acinetobacter baumannii [9]) was 2 µg/mL (≈ 2.43 µM). The MIC (Pseudomonas aeruginosa [10]) was 1020 µg/mL (≈ 1240 µM), the MIC (Acinetobacter baumannii [11]) was > 256 µg/mL and the MIC (Pseudomonas aeruginosa [12]) was 16 µg/mL (≈ 19.4 µM). It also gave an MIC (Acinetobacter baumannii [13]) of 2 µg/mL (≈ 2.43 µM), an MIC (Acinetobacter baumannii [14]) of 2 µg/mL (≈ 2.43 µM) and an MIC (Pseudomonas aeruginosa [15]) of 8 µg/mL (≈ 9.72 µM). For the same compound, the Activity (Pseudomonas aeruginosa [16]) was “Active”, the MIC (Enterobacter cloacae) was 16 µg/mL (≈ 19.4 µM) and the MIC (Pseudomonas aeruginosa [17]) was 16 µg/mL (≈ 19.4 µM).
In the case of `CCCCCCCCCCCCN(Cc1c2ccccc2c(Cl)c2ccccc12)C(=O)[C@@H](N)CCCCN.O=C(O)C(F)(F)F.O=C(O)C(F)(F)F`, the MIC (Pseudomonas aeruginosa [18]) was > 128 µg/mL, the MIC (Klebsiella pneumoniae [19]) was > 128 µg/mL and the MIC (Escherichia coli [20]) was 64 µg/mL. The Activity (Pseudomonas aeruginosa [21]) was “inactive”, the MIC (Pseudomonas aeruginosa [2]) was 256 µg/mL and the MIC (Pseudomonas aeruginosa [3]) was 256 µg/mL. The MIC (Pseudomonas aeruginosa [4]) was 64 µg/mL, the MIC (Pseudomonas aeruginosa [22]) was > 128 µg/mL and the MIC (Enterococcus faecium) was 8 µg/mL. The MIC (Acinetobacter baumannii [23]) was 128 µg/mL, the MIC (Streptococcus pneumoniae) was 32 µg/mL and the MIC (Pseudomonas aeruginosa [6]) was 128 µg/mL. The MIC [24] was > 128 µg/mL, the MIC [25] was 8 µg/mL and the MIC (Staphylococcus aureus [26]) was 32 µg/mL. It also gave an MIC (Escherichia coli [27]) of 64 µg/mL, an MIC [28] of 8 µg/mL and an MIC (Pseudomonas aeruginosa [29]) of 128 µg/mL. The MIC (Staphylococcus aureus [30]) was 64 µg/mL, the MIC (Pseudomonas aeruginosa [10]) was 128 µg/mL and the MIC (Pseudomonas aeruginosa [12]) was 256 µg/mL. The Activity (Pseudomonas aeruginosa [31]) was “Dose-dependent effect”, the MIC (Escherichia coli [32]) was 128 µg/mL and the Activity (Pseudomonas aeruginosa [33]) was “inactive”. For the same compound, the MIC (Enterococcus faecalis) was 32 µg/mL, the Activity (Pseudomonas aeruginosa [34]) was “inactive” and the MIC (Escherichia coli [35]) was 64 µg/mL. The MIC (Pseudomonas aeruginosa [15]) was 64 µg/mL, the MIC (Pseudomonas aeruginosa [17]) was 128 µg/mL and the Activity (Pseudomonas aeruginosa [36]) was “Dose-dependent effect”.

From ChEMBL document CHEMBL4014308, “Amphiphilic Tobramycin-Lysine Conjugates Sensitize Multidrug Resistant Gram-Negative Bacteria to Rifampicin and Minocycline” (J Med Chem, 2017)
